In publication PMC4721638 (Integrative biology : quantitative biosciences from nano to …, 2015):
[ ]: non-standard residue; d: D form. Ahx = NCCCCCC(=O)O

B1: Recombinant protein RHAMM-CT (aa. 706–767) (domain or fragment)
chain: RDSYAQLLGHQNLKQKIKHVVKLKDENSQLKSEVSKLRSQLVKRKQNELRLQGELDKLQI

Columns and labels:
[1] = target: T1, RHAMM:HA interaction, immobilized recombinant RHAMM (Mus musculus, UniProt Q00547); experiment: Competitive ELISA, fluorescein-labelled peptides vs HA; assay type: binding; conditions: summary of the competitive ELISA results
T1 sequence (Q00547 with tags, fused parts or gaps): B1 chain

PC3MLN4 cells [2] = experiment: Cell invasion assay; assay type: cell-based, human; conditions: 10 µg/mL, 48 hrs, compared to scrambled peptide control
In short: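 Gelatin invadopodia assay: PC3MLN4 cells are plated at 50% confluency on Cy3-gelatin-coated chamber slides in growth medium with test peptide or scrambled control peptide (10 µg/mL each). After 48 h, cells are fixed, stained with FITC-phalloidin and DAPI, and imaged by confocal microscopy to assess degradation of the fluorescent matrix.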

PC3MLN4 cells [3] = experiment: Cell adhesion on invasion assay substrates; assay type: cell-based, human; conditions: PC3MLN4 on the invasion assay substrates (not shown)
PC3MLN4 cells [4] = experiment: Anchorage independent growth; assay type: cell-based, human
[5] = target: T2, peptide 2b (VEGEGEEEGEEY); experiment: SPR
T2 peptide: Ac-C[Ahx]VEGEGEEEGEEY-NH2

[6] = target: T3, peptide 10b (EEDFGEEAEEEA); experiment: SPR
T3 peptide: Ac-C[Ahx]EEDFGEEAEEEA-NH2

[7] = target: T4, peptide 14b (FTEAESNMNDLV); experiment: SPR
T4 peptide: Ac-C[Ahx]FTEAESNMNDLV-NH2

Row | Molecule | Overall efficiency at competing with HA for binding to RHAMM [1] | Inhibition of the ability to degrade collagen (PC3MLN4 cells [2]) [%] | Inhibition of cell adhesion (PC3MLN4 cells [3]) | Effect on anchorage independent proliferation (PC3MLN4 cells [4]) | Kd [5] [nM] | Kd [6] [nM] | Kd [7] [nM]
1 | EAFEDEEEEIDG [12a] | most efficient at competing with HA |  |  |  |  |  | 
2 | FTEAESNMNDLV [14a] | most efficient at competing with HA | 80 | no observed inhibition | marginal effects |  |  | 
3 | B1 |  |  |  |  | 24 | 32 | 30
